Laboratory results: ChEMBL document CHEMBL3286367, “Synthesis of new class of spirocarbocycle derivatives by multicomponent domino reaction and their evaluation for antimicrobial, anticancer activity and molecular docking studies” (2014)
In brackets after ≈: the same amount, converted by molar mass. Activity calls are given as the source filed them. The calls are words filed in the database; no cut-off is given here.

What was measured:
[1] = system: Staphylococcus epidermidis; assay: Antimicrobial activity against Staphylococcus epidermidis MTCC 3615 assessed as zone of inhibition at 1 mg/disc after 24 hrs incubation by disc diffusion assay; format: functional
How it was run: (§1)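 Inocula grown in Mueller Hinton broth for 24 h at 37 °C and swabbed onto Mueller Hinton agar. Discs carried 1 mg compound each and stood 30 min at room temperature before 24 h incubation at 37 °C. Solvent as negative control. Inhibition zones recorded in mm; experiment done twice.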

Staphylococcus aureus [2] = assay: Antimicrobial activity against Staphylococcus aureus MTCC 96 assessed as zone of inhibition at 1 mg/disc after 24 hrs incubation by disc diffusion assay; format: functional; how it was run: as §1
Staphylococcus aureus [3] = assay: Antimicrobial activity against methicillin-resistant Staphylococcus aureus assessed as zone of inhibition at 1 mg/disc after 24 hrs incubation by disc diffusion assay; format: functional
How it was run: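 Inoculum grown in Mueller Hinton broth 24 h at 37°C, swabbed onto Mueller Hinton agar and dried 10 min. Discs loaded at 1 mg/disc, then 30 min at room temperature for diffusion. Plates incubated 24 h at 37°C. Solvent negative control; streptomycin positive control. Zone of inhibition read in mm; experiment done twice.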

Micrococcus luteus [4] = assay: Antimicrobial activity against Micrococcus luteus MTCC 106 assessed as zone of inhibition at 1 mg/disc after 24 hrs incubation by disc diffusion assay; format: functional; how it was run: as §1
Klebsiella aerogenes [5] = assay: Antimicrobial activity against Enterobacter aerogenes MTCC 111 assessed as zone of inhibition at 1 mg/disc after 24 hrs incubation by disc diffusion assay; format: functional; how it was run: as §1
Salmonella typhimurium [6] = assay: Antimicrobial activity against Salmonella typhimurium MTCC 1251 assessed as zone of inhibition at 1 mg/disc after 24 hrs incubation by disc diffusion assay; format: functional, Salmonella enterica subsp. enterica serovar Typhimurium; how it was run: as §1
Klebsiella pneumoniae [7] = assay: Antimicrobial activity against Klebsiella pneumonia MTCC 109 assessed as zone of inhibition at 1 mg/disc after 24 hrs incubation by disc diffusion assay; format: functional; how it was run: as §1
Proteus vulgaris [8] = assay: Antimicrobial activity against Proteus vulgaris MTCC 1771 assessed as zone of inhibition at 1 mg/disc after 24 hrs incubation by disc diffusion assay; format: functional; how it was run: as §1
Shigella flexneri [9] = assay: Antimicrobial activity against Shigella flexneri MTCC 1457 assessed as zone of inhibition at 1 mg/disc after 24 hrs incubation by disc diffusion assay; format: functional; how it was run: as §1
Candida albicans = assay: Antifungal activity against Candida albicans MTCC 227 assessed as zone of inhibition at 1 mg/disc after 48 hrs incubation by disc diffusion assay; format: functional
How it was run: (§2)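 Disc diffusion on Mueller Hinton agar with swabbed cultures, 1 mg compound per disc. Discs stood 30 min at room temperature for diffusion, then plates incubated 48 h at 28 °C. Solvent as negative control. Yeast pre-grown in Sabouraud dextrose broth at 28 °C for 48-72 h; filamentous fungal spores came from SDA slants grown 10 days at 28 °C. Zone diameters in mm; run twice.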

Malassezia pachydermatis = assay: Antifungal activity against Malassezia pachydermatis assessed as zone of inhibition at 1 mg/disc after 48 hrs incubation by disc diffusion assay; format: functional; how it was run: as §2
[10] = system: Staphylococcus epidermidis; assay: Antimicrobial activity against Staphylococcus epidermidis MTCC 3615 assessed as absence of visible growth after 48 to 72 hrs; format: functional
Staphylococcus aureus [11] = assay: Antimicrobial activity against Staphylococcus aureus MTCC 96 assessed as absence of visible growth after 48 to 72 hrs; format: functional
Staphylococcus aureus [12] = assay: Antimicrobial activity against methicillin-resistant Staphylococcus aureus assessed as absence of visible growth after 48 to 72 hrs; format: functional
How it was run: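 Broth two-fold serial dilution in 96-well plates, 1000 to 7.81 µg/mL, compound dissolved in DMSO (2%). Inoculum grown in Mueller Hinton broth 24 h at 37°C. Streptomycin positive control. 5 µl of tested broth plated on MHA; MIC is the lowest concentration inhibiting visible growth on agar.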

Micrococcus luteus [13] = assay: Antimicrobial activity against Micrococcus luteus MTCC 106 assessed as absence of visible growth after 48 to 72 hrs; format: functional
Klebsiella aerogenes [14] = assay: Antimicrobial activity against Enterobacter aerogenes MTCC 111 assessed as absence of visible growth after 48 to 72 hrs; format: functional
Salmonella typhimurium [15] = assay: Antimicrobial activity against Salmonella typhimurium MTCC 1251 assessed as absence of visible growth after 48 to 72 hrs; format: functional, Salmonella enterica subsp. enterica serovar Typhimurium; conditions: Salmonella enterica
Proteus vulgaris [16] = assay: Antimicrobial activity against Proteus vulgaris MTCC 1771 assessed as absence of visible growth after 48 to 72 hrs; format: functional
Shigella flexneri [17] = assay: Antimicrobial activity against Shigella flexneri MTCC 1457 assessed as absence of visible growth after 24 hrs
Klebsiella pneumoniae [18] = assay: Antimicrobial activity against Klebsiella pneumonia MTCC 109 assessed as absence of visible growth after 24 hrs
[19] = system: Staphylococcus epidermidis; assay: Antimicrobial activity against Staphylococcus epidermidis MTCC 3615 assessed as absence of visible growth after 24 hrs

N#CC1=C(N)[C@]2(C(=O)Nc3ccccc32)[C@@H](c2ccc(Br)cc2)[C@@H]2CCCC=C12
inhibition zone (IZ) [1]: 10 mm
inhibition zone (IZ) (Staphylococcus aureus [2]): 12 mm
inhibition zone (IZ) (Staphylococcus aureus [3]): 12 mm
inhibition zone (IZ) (Micrococcus luteus [4]): 8 mm
inhibition zone (IZ) (Klebsiella aerogenes [5]): 15 mm
inhibition zone (IZ) (Salmonella typhimurium [6]): 11 mm
inhibition zone (IZ) (Klebsiella pneumoniae [7]): 10 mm
inhibition zone (IZ) (Proteus vulgaris [8]): 9 mm
inhibition zone (IZ) (Shigella flexneri [9]): 8 mm
inhibition zone (IZ) (Candida albicans): 10 mm
inhibition zone (IZ) (Malassezia pachydermatis): 10 mm
MIC [10]: 500 µg/mL (≈ 1120 µM)
MIC (Staphylococcus aureus [11]): 250 µg/mL (≈ 560 µM)
MIC (Staphylococcus aureus [12]): 250 µg/mL (≈ 560 µM)
MIC (Micrococcus luteus [13]): 1000 µg/mL (≈ 2240 µM)
MIC (Klebsiella aerogenes [14]): 250 µg/mL (≈ 560 µM)
MIC (Salmonella typhimurium [15]): 250 µg/mL (≈ 560 µM)
MIC (Proteus vulgaris [16]): 1000 µg/mL (≈ 2240 µM)
MIC (Shigella flexneri [17]): 1000 µg/mL (≈ 2240 µM)
MIC (Klebsiella pneumoniae [18]): 500 µg/mL (≈ 1120 µM)

N#CC1=C(N)C2(C(=O)c3ccccc3C2=O)[C@@H](c2cccs2)[C@@H]2CCCC=C12 (relative stereo)
inhibition zone (IZ) [1]: 12 mm
inhibition zone (IZ) (Staphylococcus aureus [2]): 10 mm
inhibition zone (IZ) (Staphylococcus aureus [3]): 18 mm
inhibition zone (IZ) (Micrococcus luteus [4]): 10 mm
inhibition zone (IZ) (Klebsiella aerogenes [5]): 15 mm
inhibition zone (IZ) (Salmonella typhimurium [6]): 16 mm
inhibition zone (IZ) (Klebsiella pneumoniae [7]): 14 mm
inhibition zone (IZ) (Proteus vulgaris [8]): 22 mm
inhibition zone (IZ) (Shigella flexneri [9]): 24 mm
inhibition zone (IZ) (Candida albicans): 10 mm
inhibition zone (IZ) (Malassezia pachydermatis): 11 mm
MIC (Staphylococcus aureus [11]): 250 µg/mL (≈ 647 µM)
MIC (Staphylococcus aureus [12]): 125 µg/mL (≈ 323 µM)
MIC (Micrococcus luteus [13]): 250 µg/mL (≈ 647 µM)
MIC (Klebsiella aerogenes [14]): 250 µg/mL (≈ 647 µM)
MIC (Salmonella typhimurium [15]): 125 µg/mL (≈ 323 µM)
MIC (Proteus vulgaris [16]): 62.5 µg/mL (≈ 162 µM)
MIC (Shigella flexneri [17]): 62.5 µg/mL (≈ 162 µM)
MIC (Klebsiella pneumoniae [18]): 250 µg/mL (≈ 647 µM)
MIC [19]: 250 µg/mL (≈ 647 µM)

N#CC1=C(N)C2(C(=O)c3ccccc3C2=O)[C@@H](c2ccccc2F)[C@@H]2CCC=C12 (relative stereo)
inhibition zone (IZ) [1]: 17 mm
inhibition zone (IZ) (Staphylococcus aureus [2]): 14 mm
inhibition zone (IZ) (Staphylococcus aureus [3]): 16 mm
inhibition zone (IZ) (Micrococcus luteus [4]): 12 mm
inhibition zone (IZ) (Klebsiella aerogenes [5]): 15 mm
inhibition zone (IZ) (Salmonella typhimurium [6]): 12 mm
inhibition zone (IZ) (Klebsiella pneumoniae [7]): 15 mm
inhibition zone (IZ) (Proteus vulgaris [8]): 14 mm
inhibition zone (IZ) (Shigella flexneri [9]): 10 mm
inhibition (Candida albicans): inactive
inhibition (Malassezia pachydermatis): inactive
MIC (Staphylococcus aureus [11]): 250 µg/mL (≈ 650 µM)
MIC (Staphylococcus aureus [12]): 125 µg/mL (≈ 325 µM)
MIC (Micrococcus luteus [13]): 250 µg/mL (≈ 650 µM)
MIC (Klebsiella aerogenes [14]): 250 µg/mL (≈ 650 µM)
MIC (Salmonella typhimurium [15]): 250 µg/mL (≈ 650 µM)
MIC (Proteus vulgaris [16]): 250 µg/mL (≈ 650 µM)
MIC (Shigella flexneri [17]): 250 µg/mL (≈ 650 µM)
MIC (Klebsiella pneumoniae [18]): 250 µg/mL (≈ 650 µM)
MIC [19]: 125 µg/mL (≈ 325 µM)

N#CC1=C(N)C2(C(=O)c3ccccc3C2=O)[C@@H](c2cccc3ccccc23)[C@@H]2CCCC=C12 (relative stereo)
inhibition zone (IZ) [1]: 15 mm
inhibition zone (IZ) (Staphylococcus aureus [2]): 12 mm
inhibition zone (IZ) (Staphylococcus aureus [3]): 21 mm
inhibition zone (IZ) (Micrococcus luteus [4]): 22 mm
inhibition zone (IZ) (Klebsiella aerogenes [5]): 17 mm
inhibition zone (IZ) (Salmonella typhimurium [6]): 18 mm
inhibition zone (IZ) (Klebsiella pneumoniae [7]): 17 mm
inhibition zone (IZ) (Proteus vulgaris [8]): 19 mm
inhibition zone (IZ) (Shigella flexneri [9]): 21 mm
inhibition zone (IZ) (Candida albicans): 10 mm
inhibition zone (IZ) (Malassezia pachydermatis): 9 mm
MIC (Staphylococcus aureus [11]): 250 µg/mL (≈ 581 µM)
MIC (Staphylococcus aureus [12]): 62.5 µg/mL (≈ 145 µM)
MIC (Micrococcus luteus [13]): 62.5 µg/mL (≈ 145 µM)
MIC (Klebsiella aerogenes [14]): 125 µg/mL (≈ 290 µM)
MIC (Salmonella typhimurium [15]): 125 µg/mL (≈ 290 µM)
MIC (Proteus vulgaris [16]): 125 µg/mL (≈ 290 µM)
MIC (Shigella flexneri [17]): 62.5 µg/mL (≈ 145 µM)
MIC (Klebsiella pneumoniae [18]): 125 µg/mL (≈ 290 µM)
MIC [19]: 125 µg/mL (≈ 290 µM)

N#CC1=C(N)C2(C(=O)c3ccccc3C2=O)[C@@H](c2ccoc2)[C@@H]2CCCC=C12 (relative stereo)
inhibition zone (IZ) [1]: 12 mm
inhibition zone (IZ) (Staphylococcus aureus [2]): 14 mm
inhibition zone (IZ) (Staphylococcus aureus [3]): 13 mm
inhibition zone (IZ) (Micrococcus luteus [4]): 18 mm
inhibition zone (IZ) (Klebsiella aerogenes [5]): 15 mm
inhibition zone (IZ) (Salmonella typhimurium [6]): 10 mm
inhibition zone (IZ) (Klebsiella pneumoniae [7]): 12 mm
inhibition zone (IZ) (Proteus vulgaris [8]): 15 mm
inhibition zone (IZ) (Shigella flexneri [9]): 14 mm
inhibition zone (IZ) (Candida albicans): 13 mm
inhibition zone (IZ) (Malassezia pachydermatis): 12 mm
MIC (Staphylococcus aureus [11]): 250 µg/mL (≈ 675 µM)
MIC (Staphylococcus aureus [12]): 250 µg/mL (≈ 675 µM)
MIC (Micrococcus luteus [13]): 125 µg/mL (≈ 337 µM)
MIC (Klebsiella aerogenes [14]): 250 µg/mL (≈ 675 µM)
MIC (Salmonella typhimurium [15]): 500 µg/mL (≈ 1350 µM)
MIC (Proteus vulgaris [16]): 250 µg/mL (≈ 675 µM)
MIC (Shigella flexneri [17]): 250 µg/mL (≈ 675 µM)
MIC (Klebsiella pneumoniae [18]): 250 µg/mL (≈ 675 µM)
MIC [19]: 250 µg/mL (≈ 675 µM)
